The record followed here is ChEMBL document CHEMBL1148823, “Inactivation of O(6)-alkylguanine-DNA alkyltransferase by folate esters of O(6)-benzyl-2'-deoxyguanosine and of O(6)-[4-(hydroxymethyl)benzyl]guanine” (J Med Chem, 2007).

Activity calls are given as the source filed them. The calls are words filed in the database; no cut-off is given here.

Test [1] is filed under the species Homo sapiens. As to the kind of experiment: (§1) Inactivation of human alkyltransferase in presence of DNA. In short, it runs like this:
(§2)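 Purified recombinant human alkyltransferase was incubated with a range of inhibitor concentrations plus 10 μg calf thymus DNA for 30 min at 37°C. The buffer was 50 mM Tris-HCl pH 7.6, 0.1 mM EDTA and 5.0 mM DTT. ED50 came from graphs of % remaining activity against inhibitor concentration. Values are means of 3–5 repeats or of two experiments.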

For test [2], the species on record is Homo sapiens. As to the kind of experiment: Inactivation of human alkyltransferase in absence of DNA. Summed up:
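Purified recombinant human alkyltransferase was incubated with a range of inhibitor concentrations for 30 min at 37°C. The reaction buffer was 50 mM Tris-HCl pH 7.6, 0.1 mM EDTA and 5.0 mM dithiothreitol, with 50 μg hemocyanin and no DNA. ED50 was read from plots of % remaining activity against inhibitor concentration. Values are means of 3–5 repeats or of two experiments.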

For another test, the system named is HT-29. Nature of the test: Induction of sensitization to BCNU-induced killing in human HT29 cells. It is filed as functional, cell-based. In short, it runs like this:
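HT29 cells in RPMI with 10% FBS were given inhibitor for 2 h before 40 μM BCNU for 2 h. Alternatively, cells grown 48 h in folate-free RPMI got inhibitor for 8 h before 20 μM BCNU for 2 h. Inhibitor-containing medium followed for 16–18 h. Cells were replated at 250–1000 per flask and grown 8 days. Survival was scored as crystal violet-stained colonies.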

A further test concerns A549. Nature of the test: Induction of sensitization to BCNU-induced killing in human A549 cells. The test is classed as functional, cell-based. Summed up: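 A549 cells were grown 48 h in folate-free RPMI with 10% FBS and plated at 10⁶ per flask. After 24 h they were given inhibitor at various concentrations for 8 h, then 20 μM BCNU for 2 h. Medium was replaced with inhibitor-containing medium for 16–18 h. Cells were replated at 250–1000 per flask and grown 8 days. Crystal violet-stained colonies were counted.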

Test [3] in a line: as §1. In short, it runs like this:
as §2

For a further test, the system named is KB. As to the kind of experiment: Induction of sensitization to BCNU-induced killing in human KB cells. It is filed as functional, cell-based. In short, it runs like this: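 KB cells were grown 48 h in folate-free RPMI with 10% FBS and plated at 10⁶ per flask. After 24 h they were exposed to inhibitor at different concentrations for 8 h, then 40 μM BCNU for 2 h. Medium with inhibitor but no BCNU was given for 16–18 h. Cells were replated at 250–1000 per flask for 8 days of colony formation. Colonies were stained with crystal violet and counted.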

For test [4], the system named is T1, Methylated-DNA--protein-cysteine methyltransferase (Homo sapiens), P16455 [P140K].
T1 sequence (whole entry): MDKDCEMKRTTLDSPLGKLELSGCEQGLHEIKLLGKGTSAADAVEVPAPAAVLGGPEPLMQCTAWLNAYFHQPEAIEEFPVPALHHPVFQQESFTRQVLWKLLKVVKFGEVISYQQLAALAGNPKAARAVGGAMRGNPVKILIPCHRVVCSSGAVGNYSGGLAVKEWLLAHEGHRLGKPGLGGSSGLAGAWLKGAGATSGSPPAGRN
As to the kind of experiment: Inactivation of human alkyltransferase P140K mutant.

For `Nc1nc(OCc2ccc(COC(=O)CC[C@H](NC(=O)c3ccc(NCc4cnc5nc(N)[nH]c(=O)c5n4)cc3)C(=O)O)cc2)c2nc[nH]c2n1`, the ED50 was determined as 240 nM in the test listed under Homo sapiens [1] and 700 nM in the test filed under Homo sapiens [2].

Consider `Nc1nc(OCc2ccc(CO)cc2)c2nc[nH]c2n1`, for which the outcome in the test with HT-29 was Active. Also, the ED50 in the test filed under Homo sapiens [1] was determined as 100 nM; in the test listed under Homo sapiens [2], 400 nM.

For the compound `Nc1nc(OCc2ccccc2)c2ncn([C@H]3C[C@H](O)[C@@H](COC(=O)CC[C@H](NC(=O)c4ccc(NCc5cnc6nc(N)[nH]c(=O)c6n5)cc4)C(=O)O)O3)c2n1`, the outcome with HT-29, with A549 and in the test with KB was Active. In test [3], the EC50 was 3060 nM. The compound further had an ED50 in the test filed under Homo sapiens [2] of 640 nM.

In the case of `Nc1nc(OCc2ccccc2)c2ncn([C@H]3C[C@H](O)[C@@H](CO)O3)c2n1`, the figures for the ED50 in the test filed under Homo sapiens [1] and in the test filed under Homo sapiens [2] were 40000 nM and 2000 nM, respectively.

`Nc1nc(OCc2ccccc2)c2nc[nH]c2n1`: the ED50 in the test filed under Homo sapiens [1] stood at 100 nM; in the test filed under Homo sapiens [2], 300 nM.

With `Nc1nc(OCc2ccccc2)c2ncn([C@H]3C[C@H](OC(=O)CC[C@H](NC(=O)c4ccc(NCc5cnc6nc(N)[nH]c(=O)c6n5)cc4)C(=O)O)[C@@H](CO)O3)c2n1`, the outcome in the test with HT-29, in the test on A549 and in the test with KB was Active. Besides, the ED50 worked out at 680 nM in the test filed under Homo sapiens [1], 100000 nM in test [4] and 16 nM in the test filed under Homo sapiens [2].

What is called EC50 is the concentration needed to bring the measured effect to its halfway point.
